Key:
Type in all cases: functional, cell-based
SK-OV-3 = assay: Cytotoxicity against human SKOV3 cells by SRB assay
How it was run: (§1)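 Sulforhodamine B (SRB) assay against cultured human cancer cell lines, run at the Korea Research Institute of Chemical Technology. Cytotoxicity is reported as IC50 in µM.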

SK-MEL-2 = assay: Cytotoxicity against human SK-MEL-2 cells by SRB assay; how it was run: as §1
HCT-15 = assay: Cytotoxicity against human HCT15 cells by SRB assay; how it was run: as §1
A549 = assay: Cytotoxicity against human A549 cells by SRB assay; how it was run: as §1

SMILES | IC50 (SK-OV-3) | IC50 (SK-MEL-2) | IC50 (HCT-15) | IC50 (A549)
COc1cccc2c1C(=O)c1c(O)c3c(c(O)c1C2=O)C[C@@](O)(C(=O)CO)C[C@@H]3O[C@H]1C[C@H](N)[C@H](O)[C@H](C)O1 [DOXORUBICIN] | 0.056 µM | 0.117 µM | 0.164 µM | 
C[C@@]12CCC[C@@](C)(C(=O)O)[C@H]1[C@H](O)[C@H](O)[C@@]13C[C@H](CC[C@@H]21)[C@](O)(CO)C3 | > 30 µM | > 30 µM | > 30 µM | > 30 µM
C[C@@]12CCC[C@@](C)(C(=O)O)[C@H]1[C@H](O)[C@H](O)[C@@]13C[C@H](CC[C@@H]21)[C@@](O)(CO)C3 | > 30 µM | > 30 µM | > 30 µM | > 30 µM
COC(=O)[C@]1(C)CCC[C@@]2(C)[C@@H]3CC[C@H]4C[C@]3(C[C@@]4(CO)O[C@@H]3O[C@H](CO)[C@@H](O)[C@H](O)[C@H]3O)[C@@H](O)[C@@H](O)[C@@H]21 [PHARBOSIDE C] | > 30 µM | > 30 µM | > 30 µM | > 30 µM
C[C@@]12CCC[C@@](C)(C(=O)O[C@@H]3O[C@H](CO)[C@@H](O)[C@H](O)[C@H]3O)[C@H]1[C@H](O)[C@H](O)[C@@]13C[C@H](CC[C@@H]21)[C@](O)(CO)C3 [PHARBOSIDE D] | 28.7 µM | 14.3 µM | 17.2 µM | 25.2 µM
C=C1C[C@]23C[C@@H]1CC[C@H]2[C@]1(C)CCC[C@@](C)(C(=O)O[C@@H]2O[C@H](CO)[C@@H](O)[C@H](O)[C@H]2O)[C@H]1C[C@H]3O [PHARBOSIDE B] | > 30 µM | > 30 µM | > 30 µM | > 30 µM
C=C1C[C@]23C[C@@H]1CC[C@H]2[C@]1(C)CCC[C@@](C)(C(=O)O[C@@H]2O[C@H](CO)[C@@H](O)[C@H](O)[C@H]2O)[C@H]1C[C@@H]3O [PHARBOSIDE A] | > 30 µM | > 30 µM | > 30 µM | > 30 µM
C[C@@]12CCC[C@@](C)(C(=O)O)[C@H]1[C@H](O)[C@H](O)[C@@]13C[C@H](CC[C@@H]21)[C@](CO)(O[C@@H]1O[C@H](CO)[C@@H](O)[C@H](O)[C@H]1O)C3 [PHARBOSIDE F] | > 30 µM | > 30 µM | > 30 µM | > 30 µM
C=C1C[C@]23C[C@@H]1CC[C@H]2[C@]1(C)CCC[C@@](C)(C(=O)O[C@@H]2O[C@H](CO)[C@@H](O)[C@H](O)[C@H]2O)C1[C@@H]3C=O (stereo partly drawn) [PHARBOSIDE G] | > 30 µM | > 30 µM | > 30 µM | > 30 µM
C[C@]12CCC[C@@]3(C)C(=O)O[C@@H]([C@H](O)[C@@]45C[C@H](CC[C@@H]14)[C@](O)(CO)C5)[C@@H]23 | > 30 µM | > 30 µM | > 30 µM | > 30 µM
C[C@@]12CCC[C@@](C)(C(=O)O)[C@H]1[C@H](O)[C@H](O)[C@@]13C[C@H](CC[C@@H]21)[C@](O)(CO[C@@H]1O[C@H](CO)[C@@H](O)[C@H](O)[C@H]1O)C3 [PHARBOSIDE E] | 13.8 µM | 15.2 µM | 22.1 µM | 23.6 µM
